pIC50: −log10 of the molar value.
Key:
Format in all cases: functional, cell-based
MES-SA = experiment: Cytotoxicity against human MES-SA cell line by MTS assay
Procedure, shortened: (§1)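 Cells kept in RPMI1640 with 10% FC, 100 U/mL penicillin, streptomycin and […] L-glutamine. Split every third day and diluted to 2· 10⁵ cells/mL one day before testing, so exponentially growing cultures were used. Compound stock was 1 mM in DMSO, diluted straight into the medium to final concentrations. Viability was read by MTS.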

MDA-MB-435 = experiment: Cytotoxicity against human MDA435 cell line by MTS assay; procedure, shortened: as §1
MES-SA/Dx5 = experiment: Cytotoxicity against human MES-SA/DX5 cell line by MTS assay; procedure, shortened: as §1
HL-60 [1] = experiment: Cytotoxicity against human HL60/TX1000 cell line by MTS assay
Procedure, shortened: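 HL-60/TX1000 is a subline isolated in vitro by subculturing HL-60 in rising Taxol concentrations. It overexpresses MDR1 mRNA and P-glycoprotein (Western blot, anti-P-gp immunofluorescence). Cells were grown in RPMI1640 with 10% FC, penicillin, streptomycin and L-glutamine, split every third day and set at 2· 10⁵ cells/mL the day before. Compound was a 1 mM DMSO stock diluted into medium, read by MTS.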

HL-60 [2] = experiment: Cytotoxicity against human HL60 cell line by MTS assay; procedure, shortened: as §1
DU-145 = experiment: Cytotoxicity against human DU145 cell line by MTS assay; procedure, shortened: as §1
P388 = experiment: Cytotoxicity against murine P388 cell line by MTS assay; details: Mus musculus; procedure, shortened: as §1

| Compound | pIC50 (HL-60 [1]) | also measured |
| --- | --- | --- |
| CC(=O)O[C@H]1C(=O)[C@@]2(C)[C@H]([C@H](OC(=O)c3ccccc3)[C@]3(O)C[C@H](OC(=O)[C@H](O)[C@@H](NC(=O)c4ccccc4)c4ccccc4)C(C)=C1C3(C)C)[C@]1(OC(C)=O)CO[C@@H]1C[C@@H]2O [PACLITAXEL] |  | pIC50 (MES-SA): 8.30; pIC50 (MDA-MB-435): 8.30; pIC50 (MES-SA/Dx5): 5.30 |
| O=C(c1nc2ccc[nH]c-2n1)c1cn(Cc2ccc(Cl)cc2)c2ccccc12 | 5.00 |  |
| O=C(O)c1c[nH]c(C(=O)c2cn(Cc3ccc(Cl)cc3)c3ccccc23)n1 | 5.00 |  |
| Cn1c(C(=O)c2cn(Cc3ccc(Cl)cc3)c3ccccc23)nc2cnccc21 | 5.00 |  |
| O=C(c1ncc[nH]1)c1cn(Cc2ccc(Cl)cc2)c2ccccc12 | 5.00 |  |
| O=C(c1cccnc1)c1c[nH]c(C(=O)c2cn(Cc3ccc(Cl)cc3)c3ccccc23)n1 | 6.30 |  |
| O=C(c1nc(-c2ccccn2)c[nH]1)c1cn(Cc2ccc(Cl)cc2)c2ccccc12 | 6.30 |  |
| O=C(c1nc2cc[nH]cc-2n1)c1cn(Cc2ccc(Cl)cc2)c2ccccc12 | 7.30 | pIC50 (MES-SA): 8.00; pIC50 (MDA-MB-435): 7.30; pIC50 (HL-60 [2]): 7.30; pIC50 (DU-145): 7.30; pIC50 (MES-SA/Dx5): 7.30; pIC50 (P388): 7.30 |
| COC(=O)c1c[nH]c(C(=O)c2cn(Cc3ccc(Cl)cc3)c3ccccc23)n1 | 6.30 |  |
| O=C(c1nc(C(O)c2cccnc2)c[nH]1)c1cn(Cc2ccc(Cl)cc2)c2ccccc12 (stereo unspecified) | 5.00 |  |
| CCC(=O)c1c[nH]c(C(=O)c2cn(Cc3ccc(Cl)cc3)c3ccccc23)n1 | 6.30 |  |
| O=C(c1nc(CO)c[nH]1)c1cn(Cc2ccc(Cl)cc2)c2ccccc12 | 5.30 |  |
| CCNC(=O)c1c[nH]c(C(=O)c2cn(Cc3ccc(Cl)cc3)c3ccccc23)n1 | 5.30 |  |
